# According to ChEMBL document CHEMBL3808334, “Synthesis and in vitro evaluation of novel triazine analogues as anticancer agents and their interaction studies with bovine serum albumin” (Eur J Med Chem, 2016):
# Key:
# Assay type in all cases: functional
# SK-MEL-28 = assay: Growth inhibition of human SK-MEL-28 cells incubated for 48 hrs by sulforhodamine B assay; conditions: SK-MEL-28, 48 h
# Procedure, shortened: (§1)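 Cells were plated at 5,000–40,000 per well according to doubling time and preincubated 24 h at 37 °C in 5% CO2; time-zero plates were then TCA-fixed. Five concentrations (10-fold or ½-log dilutions, DMSO stock) were incubated 48 h. Cells were TCA-fixed, stained with 0.4% SRB and read at 515 nm. GI50 was taken where [(Ti−Tz)/(C−Tz)]×100 = 50.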
# [1] = Growth inhibition of human OVCAR8 cells assessed as cell growth at 10^-4 M incubated for 48 hrs by sulforhodamine B assay; conditions: OVCAR-8, 48 h, read-out: Activity
# U-251 = assay: Growth inhibition of human U251 cells assessed as cell growth at 10^-6 M incubated for 48 hrs by sulforhodamine B assay; conditions: U-251, 48 h, read-out: Activity
# [2] = Growth inhibition of human OVCAR4 cells assessed as cell growth at 10^-4 M incubated for 48 hrs by sulforhodamine B assay; conditions: OVCAR-4, 48 h, read-out: Activity
# HT-29 = assay: Growth inhibition of human HT-29 cells assessed as cell growth at 10^-4 M incubated for 48 hrs by sulforhodamine B assay; conditions: HT-29, 48 h, read-out: Activity
# A498 [3] = assay: Growth inhibition of human A498 cells assessed as cell growth at 10 uM incubated for 48 hrs by sulforhodamine B assay; conditions: A498, 48 h, read-out: Activity
# Procedure, shortened: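 One-dose screen at 10 µM final. Cells are plated at 5,000–40,000 per well according to doubling time and preincubated 24 h at 37 °C, 5% CO₂. Compound (DMSO stock diluted in medium with 50 µg/ml gentamicin) is then added for 48 h. Growth percent is read by sulforhodamine B staining, absorbance at 515 nm.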
# A498 [4] = assay: Growth inhibition of human A498 cells assessed as cell growth at 10^-7 M incubated for 48 hrs by sulforhodamine B assay; conditions: A498, 48 h, read-out: Activity
# Procedure, shortened: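 Five-dose assay: five concentrations from 10-fold or ½-log serial dilutions. Cells are plated at 5,000–40,000 per well according to doubling time, grown 24 h, then exposed 48 h at 37 °C, 5% CO₂. Fixed with cold 50% TCA (final addition) for 60 min at 4 °C and stained with 0.4% SRB in 1% acetic acid. Bound dye is solubilized in 10 mM Tris base and read at 515 nm. GI₅₀ is where [(Ti−Tz)/(C−Tz)]×100 = 50, with a time-zero plate as Tz.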
# NCI-H23 = assay: Growth inhibition of human NCI-H23 cells assessed as cell growth at 10^-6 M incubated for 48 hrs by sulforhodamine B assay; conditions: NCI-H23, 48 h, read-out: Activity
# [5] = Growth inhibition of human HOP62 cells assessed as cell growth at 10^-7 M incubated for 48 hrs by sulforhodamine B assay; conditions: HOP-62, 48 h, read-out: Activity
# [6] = Growth inhibition of human HOP92 cells assessed as cell growth at 10^-7 M incubated for 48 hrs by sulforhodamine B assay; conditions: HOP-92, 48 h, read-out: Activity
# NCI-H226 [7] = assay: Growth inhibition of human NCI-H226 cells assessed as cell growth at 10^-5 M incubated for 48 hrs by sulforhodamine B assay; conditions: NCI-H226, 48 h, read-out: Activity
# [8] = Growth inhibition of human HCT15 cells assessed as cell growth at 10 uM incubated for 48 hrs by sulforhodamine B assay; conditions: HCT-15, 48 h, read-out: Activity
# Procedure, shortened: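 Primary screen at one dose (10 µM) across 60 human cancer cell lines. Readout was growth percent relative to untreated control and time-zero.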
# [9] = Growth inhibition of human HCC2998 cells incubated for 48 hrs by sulforhodamine B assay; conditions: HCC 2998, 48 h
# Procedure, shortened: (§2)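 Cells seeded at 5,000–40,000/well according to doubling time and preincubated 24 h at 37 °C, 5% CO2. Time-zero plates were TCA-fixed. DMSO concentrate was diluted in medium with 50 µg/ml gentamicin to give five concentrations (10-fold or ½ log steps), then exposed 48 h. Cells were TCA-fixed, stained with 0.4% SRB and read at 515 nm. Percent growth was taken against time-zero and control; GI50, TGI and LC50 derived.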
# [10] = Growth inhibition of human OVCAR4 cells assessed as cell growth at 10^-6 M incubated for 48 hrs by sulforhodamine B assay; conditions: OVCAR-4, 48 h, read-out: Activity
# CCRF-CEM = assay: Growth inhibition of human CCRF-CEM cells assessed as cell growth at 10^-5 M incubated for 48 hrs by sulforhodamine B assay; conditions: read-out: Activity
# Procedure, shortened: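 Leukemia line in the five-dose format: five concentrations from 10-fold or ½-log serial dilutions. Plated at 5,000–40,000 cells per well, preincubated 24 h, then compound added for 48 h at 37 °C, 5% CO₂. Sulforhodamine B absorbance read at 515 nm. Growth is computed against time-zero (Tz) and control (C) readings; GI₅₀ is where [(Ti−Tz)/(C−Tz)]×100 = 50.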
# [11] = Growth inhibition of human COLO205 cells assessed as cell growth at 10^-8 M incubated for 48 hrs by sulforhodamine B assay; conditions: COLO 205, 48 h, read-out: Activity; procedure, shortened: as §2
# [12] = Growth inhibition of human Caki1 cells assessed as cell growth at 10^-7 M incubated for 48 hrs by sulforhodamine B assay; conditions: CAKI-1, 48 h, read-out: Activity; procedure, shortened: as §2
# [13] = Growth inhibition of human HCT15 cells incubated for 48 hrs by sulforhodamine B assay; conditions: HCT-15, 48 h; procedure, shortened: as §2
# NCI-H226 [14] = assay: Growth inhibition of human NCI-H226 cells assessed as cell growth at 10^-7 M incubated for 48 hrs by sulforhodamine B assay; conditions: NCI-H226, 48 h, read-out: Activity
# [15] = Growth inhibition of human RXF393 cells incubated for 48 hrs by sulforhodamine B assay; conditions: RXF 393, 48 h; procedure, shortened: as §1
# [16] = Growth inhibition of human SNB75 cells assessed as cell growth at 10^-4 M incubated for 48 hrs by sulforhodamine B assay; conditions: SNB-75, 48 h, read-out: Activity
# KM12 = assay: Growth inhibition of human KM12 cells incubated for 48 hrs by sulforhodamine B assay; conditions: KM12, 48 h; procedure, shortened: as §1
# [17] = read-out: LC50 (the source's name)
# [18] = read-out: pLC50 (the source's name) (converted)
smiles,measurement,setting,value
Clc1ccc(-c2nc(Nc3ccc(-c4nc5ccccc5[nH]4)cc3)nc(N3CCOCC3)n2)cc1,GI50,SK-MEL-28; read-out: GI50,1600 nM
same,TGI,SK-MEL-28; read-out: TGI,3220 nM
same,GI50,SK-MEL-28; read-out: pGI50 (converted),1580 nM
same,TGI,SK-MEL-28; read-out: pTGI (converted),3240 nM
same,growth at 100 µM,[1],-79%
same,growth at 1 µM,U-251,-56%
same,growth at 100 µM,[2],-51%
same,growth at 100 µM,HT-29,-42%
same,growth at 10 µM,A498 [3],-81.5%
same,growth at 0.1 µM,A498 [4],82%
same,growth at 1 µM,NCI-H23,85%
same,growth at 0.1 µM,[5],93%
same,growth at 0.1 µM,[6],89%
same,growth at 10 µM,NCI-H226 [7],-55%
same,growth at 10 µM,[8],-92.6%
same,GI50,[9]; read-out: GI50,358 nM
same,GI50,[9]; read-out: pGI50 (converted),355 nM
same,growth at 1 µM,[10],52%
same,growth at 10 µM,CCRF-CEM,-63%
same,growth at 0.01 µM,[11],95%
same,growth at 0.1 µM,[12],93%
same,GI50,[13]; read-out: GI50,188 nM
same,TGI,[13]; read-out: TGI,412 nM
same,GI50,[13]; read-out: pGI50 (converted),191 nM
same,TGI,[13]; read-out: pTGI (converted),407 nM
same,growth at 0.1 µM,NCI-H226 [14],106%
same,GI50,[15]; read-out: GI50,222 nM
same,TGI,[15]; read-out: TGI,450 nM
same,GI50,[15]; read-out: pGI50 (converted),224 nM
same,TGI,[15]; read-out: pTGI (converted),447 nM
same,growth at 100 µM,[16],-26%
same,GI50,KM12; read-out: GI50,370 nM
same,CC50,KM12; [17],4750 nM
same,TGI,KM12; read-out: TGI,1410 nM
same,GI50,KM12; read-out: pGI50 (converted),372 nM
same,CC50,KM12; [18],4790 nM
same,TGI,KM12; read-out: pTGI (converted),1410 nM
c1ccc2[nH]c(-c3ccc(Nc4nc(N5CCCCC5)nc(N5CCOCC5)n4)cc3)nc2c1,GI50,SK-MEL-28; read-out: GI50,1800 nM
same,CC50,SK-MEL-28; [17],8970 nM
same,TGI,SK-MEL-28; read-out: TGI,4020 nM
same,GI50,SK-MEL-28; read-out: pGI50 (converted),1820 nM
same,CC50,SK-MEL-28; [18],8910 nM
same,TGI,SK-MEL-28; read-out: pTGI (converted),3980 nM
same,growth at 100 µM,[1],-49%
same,growth at 1 µM,U-251,76%
same,growth at 100 µM,[2],-32%
same,growth at 100 µM,HT-29,-46%
same,growth at 10 µM,A498 [3],-28.6%
same,growth at 0.1 µM,A498 [4],81%
same,growth at 1 µM,NCI-H23,91%
same,growth at 0.1 µM,[5],96%
same,growth at 0.1 µM,[6],93%
same,growth at 10 µM,NCI-H226 [7],12%
same,growth at 10 µM,[8],-33.9%
same,GI50,[9]; read-out: GI50,3740 nM
same,CC50,[9]; [17],> 100000 nM
same,TGI,[9]; read-out: TGI,> 100000 nM
same,GI50,[9]; read-out: pGI50 (converted),3720 nM
same,CC50,[9]; [18],> 100000 nM
same,TGI,[9]; read-out: pTGI (converted),> 100000 nM
same,growth at 1 µM,[10],93%
same,growth at 10 µM,CCRF-CEM,3%
same,growth at 0.01 µM,[11],99%
same,growth at 0.1 µM,[12],86%
same,GI50,[13]; read-out: GI50,1880 nM
same,CC50,[13]; [17],> 100000 nM
same,TGI,[13]; read-out: TGI,4380 nM
same,GI50,[13]; read-out: pGI50 (converted),1860 nM
same,CC50,[13]; [18],> 100000 nM
same,TGI,[13]; read-out: pTGI (converted),4370 nM
same,growth at 0.1 µM,NCI-H226 [14],84%
same,GI50,[15]; read-out: GI50,808 nM
same,CC50,[15]; [17],> 100000 nM
same,TGI,[15]; read-out: TGI,3280 nM
same,GI50,[15]; read-out: pGI50 (converted),813 nM
same,CC50,[15]; [18],> 100000 nM
same,TGI,[15]; read-out: pTGI (converted),3310 nM
same,growth at 100 µM,[16],-33%
same,GI50,KM12; read-out: GI50,2850 nM
same,CC50,KM12; [17],> 100000 nM
same,TGI,KM12; read-out: TGI,9540 nM
same,GI50,KM12; read-out: pGI50 (converted),2820 nM
same,CC50,KM12; [18],> 100000 nM
same,TGI,KM12; read-out: pTGI (converted),9550 nM
